# GASC-1 inh = inhibitors of GASC-1 histone demethylase, primary screen, biochemical, fluorescence, DELFIA europium; Lysine-specific demethylase 4C (Homo sapiens), Q9H3R0; GST-JMJD2C(1-420) H3K9me3 demethylation; inhibition, % at 2.35 µM; 330,000 tested, 0.069% active; AID 2099, 2009;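 active = more than half of a compound's replicate wells show inhibition beyond 50%, single wells judged on their own value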;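 also: signal counts dimethyl H3K9 product captured on neutravidin plate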
# DAX1 inh-1 = DAX1 (NR0B1) inhibitors on StAR promoter, primary screen, cell-based, luminescence, SF-1 (NR5A1), full-length DAX-1; HEK293T StAR-luciferase reporter, SF-1/DAX-1 repression relief; 370,000 tested, 1.1% active; inhibition, % at 6.8 µM;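 active = inhibition above the mean over all tested compounds plus 3 SD, cut at about 3.6% in these data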;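 also: higher inhibition means more luminescence from relief of DAX-1 repression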
# DAX1 inh-2 = DAX1 (NR0B1) inhibitors, primary screen, cell-based, HEK293, Gal4-DAX1, luciferase luminescence | Nuclear receptor subfamily 0 group B member 1 (Homo sapiens), P51843 | HEK293 Gal4-DAX1 luciferase reporter | inhibition, % at 6.75 µM | 340,000 tested, 0.99% active | AID 504766, 2011;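 active = inhibition above the mean over all tested compounds plus 3 SD, cut at about 4.2% in these data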;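 also: inhibition shows as a rise in luminescence from relieved DAX1 repression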
# Target sequence (P51843 207-470 limits assumed): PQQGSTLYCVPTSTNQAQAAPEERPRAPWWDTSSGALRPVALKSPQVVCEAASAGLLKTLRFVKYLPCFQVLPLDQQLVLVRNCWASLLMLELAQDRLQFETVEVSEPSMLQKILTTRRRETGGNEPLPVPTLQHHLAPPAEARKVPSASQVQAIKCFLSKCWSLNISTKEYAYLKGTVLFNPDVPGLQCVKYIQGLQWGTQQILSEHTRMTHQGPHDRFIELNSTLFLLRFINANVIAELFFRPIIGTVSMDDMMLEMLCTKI
# NR2E3 ag-1 = inhibitors of NR2E3-RetCOR corepressor binding, primary screen, NR2E3 agonist project, biochemical, TR-FRET, GST-NR2E3, biotin-RetCOR; Photoreceptor-specific nuclear receptor (Homo sapiens), Q9Y5X4; 1536-well; inhibition of corepressor binding, % at 4.78 µM; 320,000 tested, 0.12% active;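 active = percent inhibition above the cutoff of mean plus 3 SD of all tested compounds, set per screening campaign, cut at about 20% in these data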
#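 Test system – NR2E3–RetCOR corepressor complex · Quantity – NR2E3 fusion 1.35 nM · Buffer or medium – Tris pH 7.5 · Incubation – Compound–protein incubation for 5 h at 4 °C · Technique – TR-FRET, Eu(K)-anti-GST donor, streptavidin-D2 acceptor, ex 340, em 617/671 nm · Evaluation – percent inhibition of 671/617 nm emission ratio versus biotin and DMSO controls · Plate – 1536-well format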
# NR2E3 ag-2 = NR2E3 agonists in two-hybrid cells, primary screen, cell-based, luminescence, CHO-S, Gal4-NCOR/VP16-NR2E3; luciferase; Photoreceptor-specific nuclear receptor (Homo sapiens), Q9Y5X4; AID 602229, 2012; inhibition of corepressor binding, % at 3.98 µM; 360,000 tested, 0.35% active;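 active = inhibition above the mean of all tested compounds plus 3 SD, cut at about 70% in these data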;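 also: higher means lower luciferase signal from less NR2E3 corepressor binding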
# SMARCA2 activ = SMARCA2 (BRM) function activators, primary screen, cell-based, luminescence, high throughput. MG213 cells, MMTV-luciferase reporter, dexamethasone, overnight. activation, % at 9.1 µM. 370,000 tested, 1% active. AID 652017, 2013; in the data active = activation above about 7.8%
# DAX1 conf = DAX1 (NR0B1) inhibitors relieving SF-1 repression, confirmation, cell-based, luminescence, HEK293T, full-length DAX-1, SF-1 activated StAR promoter | HEK293T StAR-promoter luciferase reporter, SF-1/DAX-1 repression | 2,400 tested, 87% active | shares compounds with DAX1 inh-1 | inhibition, % at 6.8 µM;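 active = inhibition above the average of every tested compound plus 3 SD, cut at about 3.8% in these data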
# SF1 mutant ctr = StAR reporter signal changes without DAX1, counter-screen for DAX1 inhibitor project, cell-based, luminescence, AF-2 mutant SF-1, transactivation. shares compounds with DAX1 inh-1. HEK293 StAR-luciferase, SF-1 AF2 mutant. AID 652136, 2013. inhibition, % at 6.8 µM. 2,400 tested, 78% active;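 active = inhibition above the mean of all tested compounds plus 3 SD, cut at about 3% in these data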
# SMARCA2 conf = SMARCA2 (BRM) function activators, confirmation, cell-based, luminescence, triplicate; shares compounds with SMARCA2 activ; MG213 cells, MMTV-luciferase with dexamethasone, overnight; MG213 cells expressing E1A, Rb sequestered; DMSO wells 0%, reference activator 100%; activation, % at 9.1 µM; 3,500 tested, 30% active; AID 652260, 2013;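 active = activation above its plate's cutoff, the mean activation of tested wells plus 3 SD, cut at about 7.9% in these data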
# GAL4-VP16 Luc = GAL4-VP16 luciferase reporter activation, counter-screen for SMARCA2 (BRM) activator project, cell-based, pG5luc, luminescence, high throughput; shares compounds with SMARCA2 activ; HEK293 GAL4-VP16 pG5luc reporter; scaled: DMSO wells 0%, SAHA wells 100%; activation, % at 9.1 µM; 3,500 tested, 41% active; AID 686939, 2013;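 active = activation above the solvent-only control well mean plus 3 SD, averaged across control plates, cut at about 5.2% in these data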
# Numbers stand for hits; - = inactive; . = not tested or not shown. Rows were chosen to be rich in hits. Some 3.2% of all compounds tested hit in one or more screens of this group.
SMILES,GASC-1 inh,DAX1 inh-1,DAX1 inh-2,NR2E3 ag-1,NR2E3 ag-2,SMARCA2 activ,DAX1 conf,SF1 mutant ctr,SMARCA2 conf,GAL4-VP16 Luc
C/C(=N\NC(=O)c1ccccn1)C12CC3CC(CC(C3)C1)C2,-,5.8,-,-,-,-,5.6,3.3,.,.
Cc1ccc(NC(=S)N2CCC(c3ccccc3)C2)c(Cl)c1 (stereo not drawn),-,5.1,-,-,-,8.8,11,4.8,-,9.3
Cc1ccc2oc(C(=O)Nc3cc(C)on3)c(C)c2c1,-,5.5,-,-,-,9.4,13,8.0,8.2,8.0
Clc1ccc2nc(N3CCCCC3)sc2c1,-,-,-,-,-,-,.,.,.,.
N[C@H](C(=O)N[C@@H](Cc1ccccc1)C(=O)N1CCC2CCN(S(=O)(=O)c3ccccc3)CC21)c1ccccc1 (stereo partly drawn),.,-,.,.,.,-,.,.,.,.
Cc1nc2cc(NC(=O)N3c4ccccc4CC3C)ccc2o1 (stereo not drawn),-,5.2,-,-,-,9.6,6.8,4.1,14.0,12.5
COc1ccc(NC(=O)C2CC(=O)N/C(=N/N=C/c3ccco3)S2)cc1 (stereo not drawn),-,-,.,-,-,-,.,.,.,.
Cc1ccc(-n2ncc(Cl)c2C(=O)NCc2ccccc2)cc1,-,-,-,-,-,-,.,.,.,.
CC(C)CNC(=O)OCc1cn(Cc2ccc(C(F)(F)F)cc2)nn1,.,-,.,.,.,-,.,.,.,.
CCOC(=O)C(NC(=O)Nc1ccc(Cl)cn1)(Oc1ccc(F)cc1)C(F)(F)F (stereo not drawn),-,4.8,-,-,-,-,4.0,3.2,.,.
CCN1CCN(c2ccc(NC(=O)c3ccc4c(c3)OCCO4)cc2C)CC1,.,7.9,-,.,-,11,11,5.2,-,7.9
CCn1c(C)cc(C(=O)COC(=O)c2cccnc2SC)c1C,-,5.9,7.9,.,-,11,6.1,4.4,8.0,8.5
N#Cc1ccsc1NC(=O)COC(=O)c1ccc(NC(N)=O)cc1,-,6.0,-,-,-,-,9.7,7.1,.,.
O=C(CSc1ncn[nH]1)c1ccc2c(c1)OCCO2,-,-,-,-,-,-,.,.,.,.
Cc1nc(Sc2ccccc2)c(C#N)cc1-c1ccccc1,-,.,-,-,-,.,.,.,.,.
CC(C)C(=O)Nc1ccc(-c2nc3ncccc3o2)cc1,-,-,-,-,-,-,.,.,.,.
O=C(C=NNc1ccccc1)c1ccccc1,.,7.3,4.5,.,-,-,17,9.1,.,.
CC(C)C[C@@H](CN1CCCC1CN1C(=S)NC[C@@H]1Cc1ccccc1)N1C[C@H](Cc2ccc(O)cc2)N(CCc2ccccc2)C1=S (stereo partly drawn),.,-,.,.,-,-,.,.,.,.
